Experimental data reported in paper PMC10883201 (Nature, 2023).
≈ marks a conversion by molar mass, not a printed value.

Key:
[1] = tested on: C. albicans SN250; experiment: Erg extraction experiment; assay type: cell-based, Candida albicans; conditions: C. albicans SN250, compound at 5 μM
[2] = ITC, Erg-containing LUVs; AmB–Erg binding data reported earlier; cited from earlier work
[3] = tested on: SH-SY5Y neural cells; experiment: Cell viability assay; assay type: cell-based, human; conditions: up to highest concentration tested 50 μM
Method in brief: (§1)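 Cells grown in complete MEM with FBS, Pen-Strep and non-essential amino acids at 37 °C, 5% CO2. Trypsinized cells were adjusted to 5 × 10^5 cells ml−1, seeded at 10^4 cells per well, and held 3 h at 37 °C. Compound was then added at 0.5–50 μM final in 1% DMSO, with DMSO and puromycin controls, for 24 h. alamarBlue was read after 3 h (ex 537/em 585 nm). Triplicate; average of three experiments.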

[4] = tested on: Aspergillus fumigatus 91; experiment: MIC assay; assay type: cell-based
[5] = tested on: K562 cells; experiment: Cell viability assay; assay type: cell-based, human; conditions: up to highest concentration tested 50 μM
Method in brief: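 Suspension cells grown in complete IMDM with FBS and Pen-Strep at 37 °C, 5% CO2. Without trypsinization, suspension was adjusted to 12.5 × 10^5 cells ml−1 and held 3 h at 37 °C before compound. Exposure was 0.5–50 μM final in 1% DMSO, with DMSO and puromycin controls, for 24 h. Viability was by alamarBlue fluorescence after 3 h (ex 537/em 585 nm). Triplicate; average of three experiments.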

[6] = tested on: Candida krusei; experiment: MIC assay; assay type: cell-based
[7] = tested on: human red blood cells; experiment: Red blood cell lysis / permeabilization; assay type: cell-based; conditions: up to highest concentration tested 500 μM
[8] = tested on: H9c2 myocardial cells; experiment: Cell viability assay; assay type: cell-based, rat; conditions: up to highest concentration tested 50 μM
Method in brief: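 Rat myocardial cells maintained in complete DMEM with FBS, Pen-Strep and non-essential amino acids, 37 °C, 5% CO2. After trypsinization, cells at 5 × 10^5 cells ml−1 were seeded at […] and rested 3 h. Compound was given at 0.5–50 μM final (1% DMSO) for 24 h, with DMSO and puromycin controls. alamarBlue was added 3 h, then fluorescence read at 537/585 nm. Triplicate; mean of three experiments.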

[9] = ITC with Chol-containing large unilamellar vesicles; assay type: binding; conditions: ITC heat exchange
[10] = tested on: HepG2 liver cells; experiment: Cell viability assay; assay type: cell-based, human; conditions: up to highest concentration tested 50 μM
Method in brief: as §1

[11] = tested on: primary human renal proximal tubule epithelial cells; experiment: Cell viability assay; assay type: cell-based; conditions: up to highest concentration tested 50 μM
[12] = Renal toxicity in mice, 24 h post single IV dose; assay type: in vivo, female CD-1 mice
[13] = ITC with Erg-containing large unilamellar vesicles; assay type: binding; conditions: ITC heat exchange
[14] = Solution stability in PBS buffer; assay type: physicochemical; conditions: PBS buffer at pH 6

| Compound | T50% (time required for 50% Erg extraction) [1] | ΔΔHErg (ΔHsterol – ΔHsterol-free) [2] | toxicity [3] | MIC [4] | toxicity [5] | MIC [6] | toxicity [7] | toxicity [8] | Chol binding [9] | toxicity [10] | toxicity [11] | kidney injury biomarkers ([12]; 24 h after single IV 45 mg/kg dose) | renal biomarkers ([12]; doses of ≥45 mg kg^−1, single IV, 24 h, 1:2 deoxycholate formulation) | Erg binding [13] | solution stability [14] |
| --- | --- | --- | --- | --- | --- | --- | --- | --- | --- | --- | --- | --- | --- | --- | --- |
| C[C@@H]1[C@H](O)[C@@H](C)/C=C/C=C/C=C/C=C/C=C/C=C/C=C/[C@H](O[C@@H]2O[C@H](C)[C@@H](O)[C@H](N)[C@@H]2O)C[C@@H]2O[C@](O)(C[C@@H](O)C[C@@H](O)[C@H](O)CC[C@@H](O)C[C@@H](O)CC(=O)O[C@H]1C)C[C@H](O)[C@H]2C(=O)O [AmB, amphotericin B, reference compound] | 0.92 h | -42.4 ± 11.2 µcal | – | – | – | – | – | – | – | – | – | – | – | – | – |
| C[C@@H]1[C@H](O)[C@@H](C)/C=C/C=C/C=C/C=C/C=C/C=C/C=C/[C@H](O[C@@H]2O[C@H](C)[C@@H](O)[C@H](N)[C@H]2O)C[C@@H]2O[C@](O)(C[C@@H](O)C[C@@H](O)[C@H](O)CC[C@@H](O)C[C@@H](O)CC(=O)O[C@H]1C)C[C@H](O)[C@H]2C(=O)O [C2′epiAmB] | 2.75 h | – | no toxicity | > 32 µM | no toxicity | 1 µM (≈ 0.924 µg/mL) | no toxicity | no toxicity | no binding | no toxicity | no toxicity | do not elevate kidney injury biomarkers | no elevation of renal biomarkers | retained, albeit diminished, capacity to bind Erg | – |
| CC1C=CC=CC=CC=CC=CC=CC=CC(OC2CC(N)C(O)C(C)O2)CC2OC(O)(CC(O)CC(O)C(O)CCC(O)CC(O)CC(=O)OC(C)C(C)C1O)CC(O)C2C(=O)O (stereo not shown) [C2′deOAmB] | – | – | – | – | – | – | – | – | – | – | – | – | – | – | unstable |
